# Activity calls are given as the source filed them. The rule behind the calls is not given here.
# Experiments:
# [1] = AUC (0 to 8 hrs) in NMRI mouse at 50 mg/kg, po administered via gavage by UPLC/MS/MS analysis; type: ADME, organism-based; design: dose 50 mg/kg, time < 8 hr, route oral; settings: in vivo
# [2] = biological target: Voltage-gated inwardly rectifying potassium channel KCNH2 (Homo sapiens, UniProt Q12809); assay: Inhibition of human ERG by patch clamp assay
# [3] = Inhibition of Trypanosoma brucei NMT using [3H]-myristoyl-coA/biotinylated CAP5.5 as substrate after 50 mins by scintillation proximity assay
# Procedure, shortened: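 TbNMT scintillation proximity assay at 22–23 °C, with test compound dilutions added in DMSO. Reaction: 30 mM Tris pH 7.4, 0.5 mM EDTA, 0.5 mM EGTA, 1.25 mM DTT, 0.1% Triton X-100, 0.125 μM [3H]myristoyl-coA, 0.5 μM biotinylated CAP5.5 peptide, 5 nM enzyme. Enzyme added first, then substrate mix to start; stopped after 50 min with phosphoric acid pH 4.0/MgCl2/SPA beads; scintillation counting.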
# [4] = tested on: Trypanosoma brucei brucei; assay: Antitrypanosomal activity against Trypanosoma brucei brucei GVR35 trypomastigotes infected in NMRI mouse assessed as reduction in parasitaemia level at 50 to 200 mg/kg, po administered twice daily for 5 days starting from day 21 post infection; type: functional, organism-based
# [5] = Toxicity in NMRI mouse administered orally for twice per day for 3 days; type: organism-based; settings: in vivo, po
# [6] = tested on: Trypanosoma brucei brucei; assay: Antitrypanosomal activity against Trypanosoma brucei brucei s427 trypomastigotes infected in NMRI mouse at 10 mg/kg, po administered twice daily for 4 days starting from day 3 post infection; type: functional, organism-based
# Procedure, shortened: (§1)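 Stage 1 HAT model: female NMRI mice infected with T. brucei s427. Compound given orally twice a day for 4 days, starting day 3 postinfection. Outcome scored as cure versus relapse.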
# [7] = tested on: Trypanosoma brucei brucei; assay: Antitrypanosomal activity against Trypanosoma brucei brucei GVR35 trypomastigotes infected in CF1 mdr1a deficient mouse assessed as reduction in parasitaemia level at 50 mg/kg, po administered twice daily for 5 days starting from day 21 post infection; type: functional, organism-based
# Procedure, shortened: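 Stage 2 HAT model using CF-1 mdr1a-deficient mice infected with T. b. brucei GVR35. Compound given orally twice daily for 5 days from day 21 postinfection. Comparator arms: Berenil or melarsoprol given intraperitoneally once daily.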
# [8] = Tmax in NMRI mouse at 50 mg/kg, po administered via gavage by UPLC/MS/MS analysis; type: ADME, organism-based; settings: in vivo
# [9] = Cmax in NMRI mouse at 50 mg/kg, po administered via gavage by UPLC/MS/MS analysis; type: ADME, organism-based; design: dose 50 mg/kg, route oral; settings: in vivo
# [10] = Fraction unbound in CD1 mouse plasma at 10 ug/ml after 5 hrs by UPLC-MS/MS analysis
# [11] = Intrinsic clearance in CD1 mouse liver microsomes at 1 uM measured up to 30 mins by UPLC-MS/MS method; type: ADME, microsome; settings: 0.5 h
# [12] = tested on: Trypanosoma brucei brucei; assay: Antitrypanosomal activity against Trypanosoma brucei brucei s427 trypomastigotes infected in NMRI mouse at 0.3 to 3 mg/kg, po administered twice daily for 4 days starting from day 3 post infection; type: functional, organism-based; procedure, shortened: as §1
# [13] = tested on: Trypanosoma brucei brucei; assay: Antitrypanosomal activity against bloodstream form of Trypanosoma brucei brucei s427 after 69 hrs by resazurin-based […] analysis; type: functional, organism-based; settings: s427, 69 h
# Procedure, shortened: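 Bloodstream T. b. brucei s427 was grown in modified HMI9 (56 μM 1-thioglycerol in place of 2-mercaptoethanol) and counted by hemocytometer. Cells (10^4/ml) were added to compound in DMSO and incubated 69 h at 37 °C, 5% CO2. Resazurin (50 μM final) was then added for 4 h more. Fluorescence read at ex 528/em 590 nm.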
# [14] = Ratio of drug level in NMRI mouse brain to plasma at 0.5 mg/kg, iv after 5 to 30 mins by UPLC/MS/MS analysis; settings: brain and plasma
# [15] = Half life in CD1 mouse plasma at 50 uM by UPLC-MS/MS analysis; type: ADME, cell-free
# [16] = Drug metabolism in CD1 mouse plasma assessed as 4-(azepan-1-yl)-3-(4-methoxyphenylsulfonamido)benzoic acid formation at 50 uM incubated for 30 to 180 mins by UPLC-MS/MS analysis; type: ADME, cell-free
# Sequence of Voltage-gated inwardly rectifying potassium channel KCNH2 (Q12809 whole entry): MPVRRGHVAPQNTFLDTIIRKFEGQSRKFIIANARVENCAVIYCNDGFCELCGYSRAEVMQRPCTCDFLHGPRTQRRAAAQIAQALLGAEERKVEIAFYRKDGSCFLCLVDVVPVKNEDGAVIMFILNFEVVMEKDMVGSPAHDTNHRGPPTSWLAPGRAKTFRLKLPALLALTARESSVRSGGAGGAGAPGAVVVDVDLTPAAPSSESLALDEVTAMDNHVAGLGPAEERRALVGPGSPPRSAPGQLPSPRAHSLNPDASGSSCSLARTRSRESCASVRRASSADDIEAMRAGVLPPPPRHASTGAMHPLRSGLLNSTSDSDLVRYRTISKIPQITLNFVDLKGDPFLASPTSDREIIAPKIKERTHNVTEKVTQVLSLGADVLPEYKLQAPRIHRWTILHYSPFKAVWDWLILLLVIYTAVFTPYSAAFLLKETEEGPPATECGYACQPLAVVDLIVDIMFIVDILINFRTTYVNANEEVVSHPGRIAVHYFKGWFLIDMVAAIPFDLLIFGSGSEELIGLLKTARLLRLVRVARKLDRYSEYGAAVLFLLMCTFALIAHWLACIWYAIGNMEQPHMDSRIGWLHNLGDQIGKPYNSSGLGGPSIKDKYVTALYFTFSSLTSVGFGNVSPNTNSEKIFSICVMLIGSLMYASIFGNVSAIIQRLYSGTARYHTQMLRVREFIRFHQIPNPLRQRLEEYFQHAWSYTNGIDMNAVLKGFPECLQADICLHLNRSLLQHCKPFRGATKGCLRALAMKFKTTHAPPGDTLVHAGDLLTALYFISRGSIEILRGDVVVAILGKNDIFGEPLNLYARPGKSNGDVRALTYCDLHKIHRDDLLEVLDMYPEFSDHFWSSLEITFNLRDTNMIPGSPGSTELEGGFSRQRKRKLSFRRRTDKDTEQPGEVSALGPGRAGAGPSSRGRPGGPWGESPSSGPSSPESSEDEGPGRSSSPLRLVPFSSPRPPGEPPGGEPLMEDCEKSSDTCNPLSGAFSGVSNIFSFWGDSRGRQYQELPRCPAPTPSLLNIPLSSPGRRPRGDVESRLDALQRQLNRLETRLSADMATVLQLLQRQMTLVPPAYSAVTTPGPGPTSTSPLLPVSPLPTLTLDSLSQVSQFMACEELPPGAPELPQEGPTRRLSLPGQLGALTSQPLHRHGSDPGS
SMILES,"fraction unbound at 5 h, 10 ug/ml [10]",CLH [11],EC50 [13],IC50 [2],IC50 [3],also measured
CC(C)Cc1ccc2nn(C)cc2c1NS(=O)(=O)c1ccc(CCCCC2CCN(C)CC2)cc1,0.062,2.9 mL/min/g,5 nM,3700 nM,< 5 nM,AUC(0-t) at 8 h [1]: 48300 ng·h/mL; Activity [4]: inactive; MTD at 72 h [5]: > 300 mg/kg; Activity [6]: Active; Activity [7]: Active; Tmax [8]: 1 h; Cmax [9]: 11000 ng/mL; Activity [12]: inactive
CC(C)Cc1ccc2nn(C)cc2c1N(C(F)F)S(=O)(=O)c1ccc(CCCCC2CCN(C)CC2)cc1,,2.3 mL/min/g,,,,Kp [14]: 1.9
CC(C)Cc1ccc2ncccc2c1NS(=O)(=O)c1ccc(CCCO[C@@H]2C[C@H]3CC[C@@H](C2)N3C)cc1,0.18,1.5 mL/min/g,91 nM,1600 nM,7 nM,
CC(C)Cc1ccc2nn(C)cc2c1NS(=O)(=O)c1ccc(CCCOC[C@H]2COCCN2C)cc1,,20 mL/min/g,220 nM,3100 nM,7 nM,

# Further lines, with some results ahead:
"fraction unbound at 5 h, 10 ug/ml [10]",CLH [11],EC50 [13],SMILES,IC50 [2],IC50 [3],also measured
0.17,6.2 mL/min/g,40 nM,CC(C)Cc1ccc2ncccc2c1NS(=O)(=O)c1ccc(CCCN2CCN3CCC[C@@H]3C2)cc1,1300 nM,< 5 nM,
0.093,1.8 mL/min/g,59 nM,CC(C)Cc1ccc2ncccc2c1NS(=O)(=O)c1ccc(CCCCN2CCCN(C)CC2)cc1,,6 nM,
,1.4 mL/min/g,39 nM,CC(C)Cc1ccc2nn(C)cc2c1NS(=O)(=O)c1ccc(CCCO[C@@H]2C[C@H]3CC[C@@H](C2)N3C)cc1,3300 nM,5 nM,
,,20 nM,COC(=O)c1ccc(N2CCCCCC2)c(NS(=O)(=O)c2ccc(CCCCC3CCN(C)CC3)cc2)c1,,6 nM,half-life at 50 µM [15]: < 0.25 h; Drug metabolism [16]: Metabolite_Detected

# Reference: ChEMBL document CHEMBL4229565 (J Med Chem, 2018)
